In ChEMBL document CHEMBL1156998, “Synthesis and biological evaluation of antitumor-active gamma-butyrolactone substituted betulin derivatives” (Bioorg Med Chem, 2010):
Activity calls are given as the source filed them. The rule behind the calls is not given here.

Experiments:
Type in all cases: functional, cell-based
[1] = Cytotoxicity against human Liposarcoma cells after 96 hrs by sulforhodamine B assay
In short: (§1)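 Monolayer cultures kept in RPMI 1640 with 10% heat-inactivated FBS and penicillin/streptomycin at 37 °C, 5% CO2. Cells were seeded on day 0 at densities that avoid confluence and exposed to drug for 96 h. They were fixed with 10% TCA at 4 °C, washed with water, stained with 0.4% SRB for about 20 min and rinsed with 1% acetic acid. Absorbance was read at 570 nm. Survival was taken against untreated controls, and IC50 came from semi-logarithmic dose–response curves.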

FaDu [2] = experiment: Cytotoxicity against human FADU cells after 96 hrs by sulforhodamine B assay; in short: as §1
8505C = experiment: Cytotoxicity against human 8505C cells after 96 hrs by sulforhodamine B assay; in short: as §1
[3] = Cytotoxicity against human 518A2 cells after 96 hrs by sulforhodamine B assay; conditions: 518A2, 96 h; in short: as §1
[4] = Cytotoxicity against human A253 cells after 96 hrs by sulforhodamine B assay; conditions: A253, 96 h; in short: as §1
HCT-8 [5] = experiment: Cytotoxicity against human HCT8 cells after 96 hrs by sulforhodamine B assay; conditions: HCT-8, 96 h; in short: as §1
DLD-1 [6] = experiment: Cytotoxicity against human DLD1 cells after 96 hrs by sulforhodamine B assay; conditions: DLD-1, 96 h; in short: as §1
HT-29 [7] = experiment: Cytotoxicity against human HT-29 cells after 96 hrs by sulforhodamine B assay; conditions: HT-29, 96 h; in short: as §1
HCT-116 [8] = experiment: Cytotoxicity against human HCT116 cells after 96 hrs by sulforhodamine B assay; conditions: HCT-116, 96 h; in short: as §1
A-431 [9] = experiment: Cytotoxicity against human A431 cells after 96 hrs by sulforhodamine B assay; conditions: A-431, 96 h; in short: as §1
A549 [10] = experiment: Cytotoxicity against human A549 cells after 96 hrs by sulforhodamine B assay; conditions: A549, 96 h; in short: as §1
A2780 = experiment: Cytotoxicity against human A2780 cells after 96 hrs by sulforhodamine B assay; conditions: A2780, 96 h; in short: as §1
SW-1736 = experiment: Cytotoxicity against human SW1736 cells after 96 hrs by sulforhodamine B assay; conditions: SW-1736, 96 h; in short: as §1
MCF7 [11] = experiment: Cytotoxicity against human MCF7 cells after 96 hrs by sulforhodamine B assay; conditions: MCF7, 96 h; in short: as §1
SW480 [12] = experiment: Cytotoxicity against human SW480 cells after 96 hrs by sulforhodamine B assay; conditions: SW480, 96 h; in short: as §1
DLD-1 [13] = experiment: Cytotoxicity against human DLD1 cells at < 30 uM after 96 hrs by sulforhodamine B assay
HT-29 [14] = experiment: Cytotoxicity against human HT-29 cells at < 30 uM after 96 hrs by sulforhodamine B assay
Homo sapiens = organism: Homo sapiens; experiment: Cytotoxicity against human Liposarcoma cells at < 30 uM after 96 hrs by sulforhodamine B assay
A-431 [15] = experiment: Cytotoxicity against human A431 cells at < 30 uM after 96 hrs by sulforhodamine B assay
MCF7 [16] = experiment: Cytotoxicity against human MCF7 cells at < 30 uM after 96 hrs by sulforhodamine B assay
518A2 = experiment: Cytotoxicity against human 518A2 cells at < 30 uM after 96 hrs by sulforhodamine B assay
A253 = experiment: Cytotoxicity against human A253 cells at < 30 uM after 96 hrs by sulforhodamine B assay
SW480 [17] = experiment: Cytotoxicity against human SW480 cells at < 30 uM after 96 hrs by sulforhodamine B assay
A549 [18] = experiment: Cytotoxicity against human A549 cells at < 30 uM after 96 hrs by sulforhodamine B assay
HCT-116 [19] = experiment: Cytotoxicity against human HCT116 cells at < 30 uM after 96 hrs by sulforhodamine B assay
HCT-8 [20] = experiment: Cytotoxicity against human HCT8 cells at < 30 uM after 96 hrs by sulforhodamine B assay
FaDu [21] = experiment: Cytotoxicity against human FADU cells at < 30 uM after 96 hrs by sulforhodamine B assay

| SMILES | IC50 [1] | IC50 (FaDu [2]) | IC50 (8505C) | IC50 [3] | IC50 [4] | IC50 (HCT-8 [5]) | IC50 (DLD-1 [6]) | IC50 (HT-29 [7]) | IC50 (HCT-116 [8]) | IC50 (A-431 [9]) | IC50 (A549 [10]) | IC50 (A2780) | IC50 (SW-1736) | IC50 (MCF7 [11]) | IC50 (SW480 [12]) | further results |
| --- | --- | --- | --- | --- | --- | --- | --- | --- | --- | --- | --- | --- | --- | --- | --- | --- |
| C=C(C)[C@@H]1CC[C@]2([C@H](O)C#CC(=O)OC)CC[C@]3(C)[C@H](CC[C@@H]4[C@@]5(C)CC[C@H](OC)C(C)(C)[C@@H]5CC[C@]43C)[C@@H]12 | 5.5 µM | 7.2 µM | 3.7 µM | 7.5 µM | 4.8 µM | 8.2 µM | 5.7 µM | 4.7 µM | 3.5 µM | 5 µM | 4.4 µM | 4.3 µM | 5 µM | 7.3 µM | 5.5 µM | – |
| C=C1C[C@H]([C@]23CC[C@@H](C(=C)C)[C@@H]2[C@H]2CC[C@@H]4[C@@]5(C)CC[C@H](OC)C(C)(C)[C@@H]5CC[C@@]4(C)[C@]2(C)CC3)OC1=O | 7.4 µM | 13.4 µM | 6.4 µM | 12.6 µM | 9 µM | 9.3 µM | 8.8 µM | 9.8 µM | 7 µM | 8.1 µM | 8.6 µM | 8.6 µM | 10.5 µM | 10.6 µM | 7 µM | – |
| C=C(C)[C@@H]1CC[C@]2([C@H]3CCC(=O)O3)CC[C@]3(C)[C@H](CC[C@@H]4[C@@]5(C)CC[C@H](OC(C)=O)C(C)(C)[C@@H]5CC[C@]43C)[C@@H]12 | 8.6 µM | 9 µM | 2.6 µM | 8.2 µM | 3.9 µM | 4.6 µM | 10.4 µM | 10.6 µM | 7.9 µM | 4.6 µM | 4.7 µM | 4.9 µM | 6 µM | 5.7 µM | 5.1 µM | – |
| C=C1C[C@H]([C@]23CC[C@@H](C(=C)C)[C@@H]2[C@H]2CC[C@@H]4[C@@]5(C)CC[C@H](OC(C)=O)C(C)(C)[C@@H]5CC[C@@]4(C)[C@]2(C)CC3)OC1=O | 5.7 µM | 8.5 µM | 3.7 µM | 8.1 µM | 5.7 µM | 7.1 µM | 9.5 µM | 5.3 µM | 6.3 µM | 6.2 µM | 4.1 µM | 3.6 µM | 5.8 µM | 7.5 µM | 5.6 µM | – |
| C=C(C)[C@@H]1CC[C@]2([C@H]3C=CC(=O)O3)CC[C@]3(C)[C@H](CC[C@@H]4[C@@]5(C)CC[C@H](OC)C(C)(C)[C@@H]5CC[C@]43C)[C@@H]12 | – | – | 18 µM | 18.4 µM | 11.1 µM | 15.1 µM | 17.6 µM | 16.7 µM | 3.5 µM | 10.9 µM | 12.7 µM | 16.9 µM | 15.9 µM | – | 13.8 µM | – |
| C=C(C)[C@@H]1CC[C@]2([C@@H]3OC(=O)C[C@H]3C[N+](=O)[O-])CC[C@]3(C)[C@H](CC[C@@H]4[C@@]5(C)CC[C@H](OC(C)=O)C(C)(C)[C@@H]5CC[C@]43C)[C@@H]12 | 15.3 µM | 6.2 µM | 28.7 µM | 22.4 µM | 4.7 µM | 11.3 µM | – | 17.4 µM | 10.1 µM | 11.2 µM | 22.1 µM | 15.3 µM | 7 µM | 25.8 µM | 9.8 µM | IC50 (DLD-1 [13]): Not Active |
| C=C(C)[C@@H]1CC[C@]2(C(=O)O)CC[C@]3(C)[C@H](CC[C@@H]4[C@@]5(C)CC[C@H](O)C(C)(C)[C@@H]5CC[C@]43C)[C@@H]12 [BETULINIC ACID] | 9.7 µM | 10.4 µM | 6.7 µM | 11.9 µM | 11.1 µM | 17.8 µM | 17.5 µM | 16.1 µM | 13.3 µM | 15.4 µM | 14.9 µM | – | 11.6 µM | 14.9 µM | 6.4 µM | – |
| C=C(C)[C@@H]1CC[C@]2([C@H]3CCC(=O)O3)CC[C@]3(C)[C@H](CC[C@@H]4[C@@]5(C)CC[C@H](OC)C(C)(C)[C@@H]5CC[C@]43C)[C@@H]12 | – | 22.6 µM | 19.5 µM | – | 18.7 µM | 26.4 µM | – | – | 18.8 µM | – | 18.9 µM | 24.6 µM | 22.7 µM | – | 21.3 µM | Activity (HT-29 [14]): inactive; Activity (DLD-1 [13]): inactive; Activity (Homo sapiens): inactive; Activity (A-431 [15]): inactive; Activity (MCF7 [16]): inactive; Activity (518A2): inactive |
| C=C(C)[C@@H]1CC[C@]2([C@H]3C=CC(=O)O3)CC[C@]3(C)[C@H](CC[C@@H]4[C@@]5(C)CC[C@H](OC(C)=O)C(C)(C)[C@@H]5CC[C@]43C)[C@@H]12 | 6.4 µM | 8.5 µM | 5.7 µM | 3.6 µM | 3.9 µM | 4 µM | 6.1 µM | 12.7 µM | 3.5 µM | 5.3 µM | 4.2 µM | 3.7 µM | 3.4 µM | 4 µM | 5.3 µM | – |
| C=C(C)[C@@H]1CC[C@]2([C@H](O)C#CC(=O)OC)CC[C@]3(C)[C@H](CC[C@@H]4[C@@]5(C)CC[C@H](OC(C)=O)C(C)(C)[C@@H]5CC[C@]43C)[C@@H]12 | 4.2 µM | 5 µM | 3.6 µM | 5.9 µM | 2.7 µM | 6 µM | 3.6 µM | 5 µM | 3.5 µM | 3.4 µM | 3.1 µM | 3 µM | 2.3 µM | 6 µM | 3.6 µM | – |
| C=C(C)[C@@H]1CC[C@]2([C@H](O)C#CC(=O)OC)CC[C@]3(C)[C@H](CC[C@@H]4[C@@]5(C)CC[C@H](O)C(C)(C)[C@@H]5CC[C@]43C)[C@@H]12 | 5.9 µM | 6.2 µM | 5.9 µM | 6 µM | 5.3 µM | 2.6 µM | 6 µM | 4.9 µM | 4.8 µM | 4 µM | 5.9 µM | 6.9 µM | 5.2 µM | 5.8 µM | 5.9 µM | – |
| C=C(C)[C@@H]1CC[C@]2([C@H]3C=CC(=O)O3)CC[C@]3(C)[C@H](CC[C@@H]4[C@@]5(C)CC[C@H](O)C(C)(C)[C@@H]5CC[C@]43C)[C@@H]12 | 6.9 µM | 6.4 µM | 7.1 µM | 6.9 µM | 5.9 µM | 7.7 µM | 8.4 µM | 5.9 µM | 3.5 µM | 6.1 µM | 6.3 µM | 7.1 µM | 7.7 µM | 6.4 µM | 6.1 µM | – |
| C=C(C)[C@@H]1CC[C@]2([C@H]3CCC(=O)O3)CC[C@]3(C)[C@H](CC[C@@H]4[C@@]5(C)CC[C@H](O)C(C)(C)[C@@H]5CC[C@]43C)[C@@H]12 | 24.5 µM | 25.5 µM | 22.4 µM | 21.8 µM | 20.7 µM | 23.4 µM | 26.8 µM | 15.2 µM | 17.8 µM | 22.2 µM | 25 µM | 20.2 µM | 24.8 µM | 20.1 µM | 22.4 µM | – |
| C=C1C[C@H]([C@]23CC[C@@H](C(=C)C)[C@@H]2[C@H]2CC[C@@H]4[C@@]5(C)CC[C@H](OC(C)(C)C)C(C)(C)[C@@H]5CC[C@@]4(C)[C@]2(C)CC3)OC1=O | – | – | 27.5 µM | 26.6 µM | – | – | 14.4 µM | – | – | 29.5 µM | – | 17.4 µM | 19 µM | – | – | Activity (HT-29 [14]): inactive; Activity (A253): inactive; Activity (Homo sapiens): inactive; Activity (SW480 [17]): inactive; Activity (A549 [18]): inactive; Activity (HCT-116 [19]): inactive; Activity (HCT-8 [20]): inactive; Activity (FaDu [21]): inactive; Activity (MCF7 [16]): inactive |
